Legend:
[1] = biological target: T1, 5-hydroxytryptamine receptor 1A (Homo sapiens) (UniProt P08908); test: Percent decrease in 5-hydroxytryptamine 1A receptor binding using 8-OH-DPAT; parameters: concentration or dose not given beside the values
T1 sequence (whole entry): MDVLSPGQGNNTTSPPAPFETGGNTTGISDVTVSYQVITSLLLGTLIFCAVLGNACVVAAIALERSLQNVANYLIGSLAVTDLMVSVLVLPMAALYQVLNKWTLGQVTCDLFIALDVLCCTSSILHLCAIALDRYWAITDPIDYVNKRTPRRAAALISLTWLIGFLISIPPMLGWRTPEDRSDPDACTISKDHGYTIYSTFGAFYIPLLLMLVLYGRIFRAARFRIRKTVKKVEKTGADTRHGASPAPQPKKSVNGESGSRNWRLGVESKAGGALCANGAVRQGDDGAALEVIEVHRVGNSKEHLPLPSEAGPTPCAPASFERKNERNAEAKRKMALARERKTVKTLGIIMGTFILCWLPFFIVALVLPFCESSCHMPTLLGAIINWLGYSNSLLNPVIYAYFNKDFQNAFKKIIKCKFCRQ
In short: (§1)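 Preliminary screen of receptors isolated from rat or pig tissues, run with minor changes to standard procedures. Each compound was tested at a single fixed concentration for each receptor. The read-out was the percent decrease in binding of the named radioligand.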

[2] = biological target: Serotonin 2 (5-HT2) receptor (Rattus norvegicus, UniProt P30994+P08909+P14842); test: Binding affinity against 5-hydroxytryptamine 2 receptor in rat striatum using [3H]-RP62203; type: tissue-based
[3] = Percent decrease in Dopamine receptor D2 binding using spiperone; parameters: scale not given: the % may be the effect or the level left
[4] = biological target: Glutamate [NMDA] receptor (Homo sapiens) (UniProt Q05586+Q12879+Q13224+O15399+O60391+Q14957+Q8TCU5); test: Percent decrease of N-methyl-D-aspartate glutamate receptor binding using MK-801; type: protein-complex assay; parameters: concentration or dose not given beside the values; in short: as §1
[5] = Percent decrease of Endothelin receptor binding using [125I]sarafotoxin; parameters: concentration or dose not given beside the values
[6] = biological target: Sodium-dependent serotonin transporter (Homo sapiens) (UniProt P31645); test: % Decrease of 5-HT carrier-receptor -bound radioactivity using paroxetine as a radioligand.; parameters: concentration or dose not given beside the values; in short: as §1
Chain of Sodium-dependent serotonin transporter (Homo sapiens) (P31645 whole entry, looked up): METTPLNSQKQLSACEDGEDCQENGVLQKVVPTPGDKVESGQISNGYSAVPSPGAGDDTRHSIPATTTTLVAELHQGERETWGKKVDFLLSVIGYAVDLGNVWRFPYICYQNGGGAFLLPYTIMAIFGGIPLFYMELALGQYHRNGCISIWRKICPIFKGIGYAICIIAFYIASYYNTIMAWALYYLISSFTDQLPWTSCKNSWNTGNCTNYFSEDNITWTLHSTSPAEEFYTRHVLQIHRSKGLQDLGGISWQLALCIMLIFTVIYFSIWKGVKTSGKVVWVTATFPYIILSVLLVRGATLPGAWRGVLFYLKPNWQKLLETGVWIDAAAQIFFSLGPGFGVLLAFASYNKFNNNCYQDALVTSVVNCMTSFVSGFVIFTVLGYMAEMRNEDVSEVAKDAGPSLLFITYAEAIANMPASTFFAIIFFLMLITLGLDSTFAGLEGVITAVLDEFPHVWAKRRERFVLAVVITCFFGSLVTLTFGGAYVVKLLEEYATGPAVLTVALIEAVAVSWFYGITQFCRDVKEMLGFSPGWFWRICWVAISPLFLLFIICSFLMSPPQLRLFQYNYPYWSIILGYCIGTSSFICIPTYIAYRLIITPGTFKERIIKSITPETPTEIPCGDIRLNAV

[7] = % Decrease of Phorbol Diester Receptor -bound radioactivity using PDBU as a radioligand.; parameters: scale not given: the % may be the effect or the level left; in short: as §1
[8] = biological target: Neuronal acetylcholine receptor (Rattus norvegicus) (UniProt P04757+P09483+P12389+P12390+P12392+P43144+Q9JLB5+P12391+P43143+P20420+Q05941); test: % Decrease of Nicotinic acetylcholine receptor-bound radioactivity using cytisine as a radioligand.; type: protein-complex assay; parameters: scale not given: the % may be the effect or the level left; in short: as §1
D(1A) dopamine receptor = D(1A) dopamine receptor (Rattus norvegicus, UniProt P18901); test: Binding affinity against Dopamine receptor D1 of rat striatal receptor using [3H]SCH-23390
Chain of D(1A) dopamine receptor (P18901 whole entry): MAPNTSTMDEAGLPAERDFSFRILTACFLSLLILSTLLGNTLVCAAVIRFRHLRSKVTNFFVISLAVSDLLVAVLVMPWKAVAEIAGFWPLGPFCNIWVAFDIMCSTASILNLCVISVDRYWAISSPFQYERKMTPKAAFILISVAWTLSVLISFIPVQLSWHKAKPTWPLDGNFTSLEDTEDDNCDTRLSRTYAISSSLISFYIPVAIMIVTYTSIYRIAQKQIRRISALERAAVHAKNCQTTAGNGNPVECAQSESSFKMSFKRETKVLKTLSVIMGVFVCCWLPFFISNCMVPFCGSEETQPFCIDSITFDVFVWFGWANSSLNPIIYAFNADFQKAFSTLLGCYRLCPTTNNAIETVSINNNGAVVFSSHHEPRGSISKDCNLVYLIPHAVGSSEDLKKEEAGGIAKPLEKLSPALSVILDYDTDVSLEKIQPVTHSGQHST
In short: (§2)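 Rat striatal receptor preparations were used, with [3H]SCH23390 for D1, [3H]spiperone for D2 and [3H]RP62203 for 5-HT2. Ki ([…]) was derived from competitive displacement of the radioligand, with n = 3–7.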

D(2) dopamine receptor = D(2) dopamine receptor (Rattus norvegicus, UniProt P61169); test: Binding affinity against Dopamine receptor D2 of rat striatal mambranes using [3H]spiperone; in short: as §2
[9] = biological target: Sulfonylurea receptors; K-ATP channels (Homo sapiens) (UniProt Q14654+O60706+Q09428+Q15842); test: Percent inhibition of glibenclamide binding to K+ channel; type: protein-complex assay; parameters: concentration or dose not given beside the values; in short: as §1
Chain of Sulfonylurea receptors; K-ATP channels (Homo sapiens) (O60706 whole entry, looked up): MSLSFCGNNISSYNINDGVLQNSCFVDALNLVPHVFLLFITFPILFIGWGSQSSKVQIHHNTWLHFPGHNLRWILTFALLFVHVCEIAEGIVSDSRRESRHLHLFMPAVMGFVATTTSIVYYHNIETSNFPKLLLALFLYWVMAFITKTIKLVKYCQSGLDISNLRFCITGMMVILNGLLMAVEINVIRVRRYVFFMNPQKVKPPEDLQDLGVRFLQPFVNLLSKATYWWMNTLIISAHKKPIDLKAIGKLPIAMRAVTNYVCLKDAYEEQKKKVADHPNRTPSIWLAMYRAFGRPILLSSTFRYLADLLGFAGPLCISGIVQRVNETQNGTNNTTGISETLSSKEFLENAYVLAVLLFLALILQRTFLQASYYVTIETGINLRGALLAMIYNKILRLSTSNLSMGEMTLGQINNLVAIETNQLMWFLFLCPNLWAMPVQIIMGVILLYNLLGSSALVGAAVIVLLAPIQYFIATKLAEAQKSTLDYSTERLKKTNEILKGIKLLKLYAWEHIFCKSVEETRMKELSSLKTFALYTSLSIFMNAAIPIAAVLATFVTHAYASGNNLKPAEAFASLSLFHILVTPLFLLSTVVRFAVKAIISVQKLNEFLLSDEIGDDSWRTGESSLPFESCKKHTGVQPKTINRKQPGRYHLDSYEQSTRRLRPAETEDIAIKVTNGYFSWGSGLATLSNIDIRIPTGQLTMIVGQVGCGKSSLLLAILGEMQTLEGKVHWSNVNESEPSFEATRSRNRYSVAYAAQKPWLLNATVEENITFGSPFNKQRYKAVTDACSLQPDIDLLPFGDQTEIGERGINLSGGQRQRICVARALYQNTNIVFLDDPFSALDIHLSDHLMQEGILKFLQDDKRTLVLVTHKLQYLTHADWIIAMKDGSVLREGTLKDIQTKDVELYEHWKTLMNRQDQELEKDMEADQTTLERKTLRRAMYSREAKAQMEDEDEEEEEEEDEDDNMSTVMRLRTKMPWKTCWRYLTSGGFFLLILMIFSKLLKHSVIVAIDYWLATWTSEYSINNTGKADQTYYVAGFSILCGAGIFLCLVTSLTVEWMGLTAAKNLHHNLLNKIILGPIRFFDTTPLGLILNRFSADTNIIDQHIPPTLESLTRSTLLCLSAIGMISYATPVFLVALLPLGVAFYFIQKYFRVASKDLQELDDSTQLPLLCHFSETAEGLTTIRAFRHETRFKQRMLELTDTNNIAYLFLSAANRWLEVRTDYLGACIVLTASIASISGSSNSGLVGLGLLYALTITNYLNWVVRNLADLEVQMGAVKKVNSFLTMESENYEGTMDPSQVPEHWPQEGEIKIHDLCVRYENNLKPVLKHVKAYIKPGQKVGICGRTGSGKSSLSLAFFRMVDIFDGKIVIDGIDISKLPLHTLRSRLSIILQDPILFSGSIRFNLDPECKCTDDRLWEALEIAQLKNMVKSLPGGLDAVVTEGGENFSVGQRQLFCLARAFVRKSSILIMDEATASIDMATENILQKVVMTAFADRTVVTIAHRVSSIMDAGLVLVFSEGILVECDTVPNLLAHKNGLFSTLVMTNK
Chain of Sulfonylurea receptors; K-ATP channels (Homo sapiens) (Q09428 whole entry, looked up): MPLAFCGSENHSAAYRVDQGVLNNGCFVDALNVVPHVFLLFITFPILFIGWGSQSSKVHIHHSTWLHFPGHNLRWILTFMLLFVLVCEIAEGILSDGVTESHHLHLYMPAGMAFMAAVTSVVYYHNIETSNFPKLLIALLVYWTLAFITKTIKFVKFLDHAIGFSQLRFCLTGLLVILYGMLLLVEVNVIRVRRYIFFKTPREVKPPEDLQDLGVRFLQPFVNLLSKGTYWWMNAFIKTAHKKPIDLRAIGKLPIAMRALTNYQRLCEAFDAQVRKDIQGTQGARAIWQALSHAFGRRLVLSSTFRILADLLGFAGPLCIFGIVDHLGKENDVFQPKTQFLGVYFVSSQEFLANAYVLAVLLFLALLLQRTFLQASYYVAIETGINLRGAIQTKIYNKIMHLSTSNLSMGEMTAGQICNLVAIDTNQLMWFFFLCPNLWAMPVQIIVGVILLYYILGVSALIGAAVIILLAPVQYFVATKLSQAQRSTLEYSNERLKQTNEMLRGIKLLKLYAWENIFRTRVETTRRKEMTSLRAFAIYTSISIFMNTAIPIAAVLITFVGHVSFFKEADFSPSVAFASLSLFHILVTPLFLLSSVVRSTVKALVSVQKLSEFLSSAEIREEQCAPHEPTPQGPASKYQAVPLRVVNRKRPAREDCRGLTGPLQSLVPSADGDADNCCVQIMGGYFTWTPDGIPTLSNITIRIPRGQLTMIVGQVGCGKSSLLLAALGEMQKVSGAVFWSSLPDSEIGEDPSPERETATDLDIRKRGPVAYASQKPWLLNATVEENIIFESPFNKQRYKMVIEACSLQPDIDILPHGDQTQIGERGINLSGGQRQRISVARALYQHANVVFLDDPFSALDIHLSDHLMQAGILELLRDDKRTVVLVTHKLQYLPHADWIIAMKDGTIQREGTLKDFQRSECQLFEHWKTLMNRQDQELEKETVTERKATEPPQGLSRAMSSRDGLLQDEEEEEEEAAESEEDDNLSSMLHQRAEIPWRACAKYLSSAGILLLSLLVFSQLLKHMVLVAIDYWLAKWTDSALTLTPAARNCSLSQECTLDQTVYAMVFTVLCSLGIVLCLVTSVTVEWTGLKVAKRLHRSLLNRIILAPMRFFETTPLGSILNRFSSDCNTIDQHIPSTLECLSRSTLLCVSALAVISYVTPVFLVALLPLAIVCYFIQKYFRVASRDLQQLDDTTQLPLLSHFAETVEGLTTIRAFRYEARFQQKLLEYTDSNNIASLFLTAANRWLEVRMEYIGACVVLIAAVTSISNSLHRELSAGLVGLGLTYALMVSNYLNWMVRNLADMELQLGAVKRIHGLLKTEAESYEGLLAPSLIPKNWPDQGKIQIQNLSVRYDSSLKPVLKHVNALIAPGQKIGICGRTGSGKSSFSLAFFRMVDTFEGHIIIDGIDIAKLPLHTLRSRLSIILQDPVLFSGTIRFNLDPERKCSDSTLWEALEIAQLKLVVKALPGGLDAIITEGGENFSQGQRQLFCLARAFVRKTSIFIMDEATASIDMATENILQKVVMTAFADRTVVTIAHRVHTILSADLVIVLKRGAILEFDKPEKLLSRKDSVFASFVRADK
Chain of Sulfonylurea receptors; K-ATP channels (Homo sapiens) (Q14654 whole entry, looked up): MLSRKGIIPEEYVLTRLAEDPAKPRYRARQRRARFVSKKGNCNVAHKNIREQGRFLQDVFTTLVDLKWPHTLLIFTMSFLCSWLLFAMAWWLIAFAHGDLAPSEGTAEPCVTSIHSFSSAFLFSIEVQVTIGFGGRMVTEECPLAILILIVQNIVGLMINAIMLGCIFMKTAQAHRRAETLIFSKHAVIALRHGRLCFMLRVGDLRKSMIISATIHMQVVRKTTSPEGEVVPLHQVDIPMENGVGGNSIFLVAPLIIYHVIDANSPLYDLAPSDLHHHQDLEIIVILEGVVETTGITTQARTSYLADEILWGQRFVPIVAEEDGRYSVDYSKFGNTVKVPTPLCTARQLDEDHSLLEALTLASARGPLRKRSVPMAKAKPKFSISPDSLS
Chain of Sulfonylurea receptors; K-ATP channels (Homo sapiens) (Q15842 whole entry, looked up): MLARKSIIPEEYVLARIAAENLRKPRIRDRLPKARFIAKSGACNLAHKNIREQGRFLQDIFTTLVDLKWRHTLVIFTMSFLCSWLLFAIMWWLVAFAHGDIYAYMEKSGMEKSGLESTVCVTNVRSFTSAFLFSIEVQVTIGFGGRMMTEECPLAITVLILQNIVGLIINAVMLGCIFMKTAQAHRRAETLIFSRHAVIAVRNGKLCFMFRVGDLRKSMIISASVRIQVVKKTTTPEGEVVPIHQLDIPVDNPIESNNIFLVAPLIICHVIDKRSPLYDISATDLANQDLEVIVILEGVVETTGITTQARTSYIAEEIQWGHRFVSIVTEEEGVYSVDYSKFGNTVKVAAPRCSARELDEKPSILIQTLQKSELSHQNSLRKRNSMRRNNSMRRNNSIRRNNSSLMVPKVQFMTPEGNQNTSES

[10] = biological target: Angiotensin II receptor (Homo sapiens) (UniProt P30556+P50052); test: Percent decrease of Angiotensin II receptor binding; type: protein assay; parameters: concentration or dose not given beside the values; in short: as §1
[11] = biological target: T2, Glutamate receptor ionotropic AMPA (Homo sapiens) (UniProt P48058+P42263+P42262+P42261); test: Percent decrease in Quisqualate receptor binding using AMPA; type: protein-complex assay; parameters: scale not given: the % may be the effect or the level left; in short: as §1
[12] = Percent decrease in Bradykinin receptor binding; parameters: concentration or dose not given beside the values; in short: as §1
[13] = % Decrease of adenosine carrier-receptor -bound radioactivity using NBTI as a radioligand.; parameters: concentration or dose not given beside the values; in short: as §1
[14] = biological target: T3, Adenosine receptor A1 (Homo sapiens) (UniProt P30542); test: Percent decrease in Adenosine A1 receptor binding using CPDPX; parameters: scale not given: the % may be the effect or the level left
T3 sequence (whole entry): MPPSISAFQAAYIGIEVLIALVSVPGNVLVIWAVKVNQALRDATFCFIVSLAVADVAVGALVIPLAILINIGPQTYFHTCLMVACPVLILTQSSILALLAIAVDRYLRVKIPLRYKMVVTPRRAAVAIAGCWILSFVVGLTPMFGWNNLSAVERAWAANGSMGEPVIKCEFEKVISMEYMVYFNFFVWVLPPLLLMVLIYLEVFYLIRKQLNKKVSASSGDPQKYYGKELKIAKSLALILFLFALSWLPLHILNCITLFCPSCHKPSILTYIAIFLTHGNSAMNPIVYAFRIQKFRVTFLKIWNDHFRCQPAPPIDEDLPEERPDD

[15] = biological target: GABA-A receptor; anion channel (Homo sapiens) (UniProt P14867+P47870+P18507+P28472+P48169+Q99928+Q9UN88+P34903+O00591+O14764+Q8N1C3+P18505+P78334+P47869+P31644+Q16445); test: Displacement of muscimol from GABA-A receptor; type: protein-complex assay; in short: as §1
[16] = biological target: T4, Muscarinic acetylcholine receptor M1 (Homo sapiens) (UniProt P11229); test: Percent decrease of Muscarinic acetylcholine receptor M1 binding using pirenzepine; parameters: scale not given: the % may be the effect or the level left; in short: as §1
T4 sequence (whole entry): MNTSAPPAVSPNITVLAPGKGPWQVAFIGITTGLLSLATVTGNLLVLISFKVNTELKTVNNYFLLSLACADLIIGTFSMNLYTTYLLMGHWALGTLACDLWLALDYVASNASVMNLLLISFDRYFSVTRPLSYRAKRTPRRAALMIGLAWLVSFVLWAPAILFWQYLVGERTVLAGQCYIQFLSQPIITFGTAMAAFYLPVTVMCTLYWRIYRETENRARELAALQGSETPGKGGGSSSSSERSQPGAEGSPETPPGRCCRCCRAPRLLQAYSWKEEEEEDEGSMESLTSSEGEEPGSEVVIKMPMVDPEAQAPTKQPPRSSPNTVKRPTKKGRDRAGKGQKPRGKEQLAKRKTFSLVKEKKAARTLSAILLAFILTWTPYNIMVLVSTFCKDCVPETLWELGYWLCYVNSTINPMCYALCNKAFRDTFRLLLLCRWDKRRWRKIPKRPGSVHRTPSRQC

[17] = biological target: Serotonin 2 (5-HT2) receptor (Homo sapiens) (UniProt P41595+P28223+P28335); test: (§3) Percent decrease in 5-hydroxytryptamine 2 receptor binding using ketanserin; type: protein assay; parameters: scale not given: the % may be the effect or the level left; in short: as §1
[18] = biological target: D(1A) dopamine receptor (Rattus norvegicus) (UniProt P18901); test: Percent decrease in Dopamine receptor D1 binding using SCH-23390; parameters: scale not given: the % may be the effect or the level left
Chain of D(1A) dopamine receptor (Rattus norvegicus) (P18901 whole entry, looked up): as the sequence (P18901 whole entry) above

[19] = biological target: T2, Glutamate receptor ionotropic AMPA (Homo sapiens); test: Percent decrease of Quisqualate receptor binding using AMPA; type: protein-complex assay; parameters: scale not given: the % may be the effect or the level left; in short: as §1
[20] = biological target: D(2) dopamine receptor (Rattus norvegicus) (UniProt P61169); test: Percent decrease in Dopamine receptor D2 binding using spiperone; parameters: scale not given: the % may be the effect or the level left; in short: as §1
[21] = biological target: T3, Adenosine receptor A1 (Homo sapiens); test: Percent decrease in adenosine-A1-receptor binding using CPDPX; parameters: scale not given: the % may be the effect or the level left; in short: as §1
[22] = biological target: Serotonin 2 (5-HT2) receptor (Rattus norvegicus) (UniProt P30994+P08909+P14842); test: as §3; type: protein assay; parameters: scale not given: the % may be the effect or the level left; in short: as §1
[23] = biological target: Adrenergic receptor alpha-1 (Homo sapiens) (UniProt P35348+P25100+P35368); test: Percent decrease in Alpha-1 adrenergic receptor binding using prazosin; type: protein assay; in short: as §1

For `COc1cc2c(cc1OC)Cc1[nH]c3ccccc3c1CCN(C)CC2`, the Activity [1] was -22%, the Ki [2] was 0.96 µM and the Activity [3] was -77%. For the same molecule, the Activity [4] was -44%, the Activity [5] was 1% and the Activity [6] was -2%. It also gave an Activity [7] of -1%, an Activity [8] of -10% and a Ki (D(1A) dopamine receptor) of 0.091 µM. For the same molecule, the Ki (D(2) dopamine receptor) was 0.73 µM, the Activity [9] was 1% and the Activity [10] was 9%. For the same molecule, the Activity [11] was -8%, the Activity [12] was -19% and the Activity [13] was -9%. It also gave an Activity [14] of 3%, an Activity [15] of -23% and an Activity [16] of -22%. The Activity [17] was -67% and the Activity [18] was -82%.

`C[N+]12CCc3c([nH]c4ccccc34)C1c1[nH]c3ccccc3c1CC2` (configuration not stated) showed an Activity [1] of -3%, an Activity [4] of -20% and an Activity [19] of 11%. The Activity [5] was 0%, the Activity [6] was -33% and the Activity [7] was -17%. The Activity [8] was 3%, the Activity [20] was -22% and the Activity [9] was 6%. For the same molecule, the Activity [10] was -3%, the Activity [12] was -4% and the Activity [13] was 7%. For the same molecule, the Activity [21] was 11%, the Activity [15] was -4% and the Activity [16] was -15%. For the same molecule, the Activity [22] was -32% and the Decrease [23] was -64%.

Molecule `CN1CCc2c([nH]c3ccccc23)Cc2[nH]c3ccccc3c2CC1` has an Activity [1] of -25%, a Ki [2] of 0.18 µM and an Activity [3] of -95%. The Activity [4] was -56%, the Activity [5] was 0% and the Activity [6] was -13%. For the same molecule, the Activity [7] was -5%, the Activity [8] was -7% and the Ki (D(1A) dopamine receptor) was 0.0096 µM. The Ki (D(2) dopamine receptor) was 0.079 µM, the Activity [9] was 0% and the Activity [10] was 9%. The Activity [11] was 0%, the Activity [12] was -21% and the Activity [13] was -11%. It also gave an Activity [14] of -6%, an Activity [15] of -4% and an Activity [16] of -14%. The Activity [17] was -80% and the Activity [18] was -95%.

Source: ChEMBL document CHEMBL1133101, “7-Methyl-6,7,8,9,14,15-hexahydro-5H-benz[d]indolo[2,3-g]azecine: a new heterocyclic system and a new lead compound for dopamine receptor antagonists” (J Med Chem, 2000)
